The values below come from ChEMBL document CHEMBL4038349, “Synthesis and Evaluation of Asymmetric Acyclic Nucleoside Bisphosphonates as Inhibitors of Plasmodium falciparum and Human Hypoxanthine-Guanine-(Xanthine) Phosphoribosyltransferase” (J Med Chem, 2017).

Data set [1] deals with Plasmodium falciparum. Description: Inhibition of Plasmodium falciparum HGPRT using PRib-PP as the substrate at 50 uM by spectrophotometric method.
Data set [2] concerns the target T1, Hypoxanthine-guanine phosphoribosyltransferase (Homo sapiens, UniProt P00492).
T1 sequence (P00492 whole entry): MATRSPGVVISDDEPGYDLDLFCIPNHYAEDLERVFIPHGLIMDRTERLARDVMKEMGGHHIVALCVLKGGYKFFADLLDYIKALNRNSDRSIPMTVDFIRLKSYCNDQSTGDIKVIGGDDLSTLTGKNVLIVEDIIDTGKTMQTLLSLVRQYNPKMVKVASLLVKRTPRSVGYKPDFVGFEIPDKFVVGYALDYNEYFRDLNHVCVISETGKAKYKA
Description: Inhibition of human HGPRT using PRib-PP as the substrate by spectrophotometric method. In outline:
(§1)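 Enzyme assays in 0.1 M Tris-HCl, 10 mM MgCl2, pH 7.4. Guanine fixed at 49 µM as non-variable substrate; PRib-PP varied 20-1400 µM at fixed inhibitor concentration; Hanes' plots. Ki from Km(app) = Km[1+[I]/Ki], assuming competitive inhibition; for Ki <2 µM, Km(app) measured at three inhibitor concentrations.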

Data set [3] can be described thus: Inhibition of Plasmodium falciparum HGPRT using PRib-PP as the substrate by spectrophotometric method. In a few lines: as §1
For data set [4], the system named is Plasmodium falciparum. Description: Antimalarial activity against Plasmodium falciparum D6 infected in type O+ human RBC assessed as reduction in [3H]hypoxanthine incorporation preincubated for 48 hrs followed by [3H]hypoxanthine addition measured after 96 hrs. The format is functional. In outline:
(§2)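 Ring-stage synchronized cultures (>90% early trophozoite, D-sorbitol) at 0.5% parasitemia, 2% hematocrit in hypoxanthine-free RPMI-1640-LPLF with 10% human plasma, 37°C under 5% O2/5% CO2/90% N2. Ten 2-fold serial dilutions of prodrug for 96 h. [3H]-hypoxanthine (0.2 μCi/well) added at ~48 h. IC50 from non-linear regression of incorporation versus log concentration. Mean (±SD) of at least two independent experiments.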

Data set [5] is described as follows: Selectivity index, ratio of CC50 for human A549 cells to IC50 for Plasmodium falciparum D6. The format is toxicity. The following applies: read-out: Ratio CC50/IC50. In outline:
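Ratio CC50/IC50. CC50: A549 cells, 4-day proliferation, Coulter counting. IC50: Pf D6 ring-stage cultures, 0.5% parasitemia, 2% hematocrit, hypoxanthine-free medium, ten 2-fold dilutions of phosphoramidate prodrugs for 96 h; [3H]-hypoxanthine added at ~48 h; IC50 by non-linear regression; at least two independent experiments, mean ±SD.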

Data set [6] deals with Plasmodium falciparum. Description: Antimalarial activity against chloroquine and pyrimethamine-resistant Plasmodium falciparum W2 infected in type O+ human RBC assessed as reduction in [3H]hypoxanthine incorporation preincubated for 48 hrs followed by [3H]hypoxanthine addition measured after 96 hrs. It is filed as functional. In a few lines:
as §2

Data set [7] in a line: Cytotoxicity against human A549 cells after 4 days by Coulter counting method. It is filed as cell-based. In a few lines:
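Human lung carcinoma A549 cells seeded at 7500 cells/well, compounds added next day in serial dilutions; 4 days at 37°C, then cells trypsinized and counted. CC50 = concentration giving 50% inhibition of proliferation versus no-compound control, derived by extrapolation assuming semi-log dose-response.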

Data set [8] deals with Plasmodium falciparum. Description: Inhibition of Plasmodium falciparum HGPRT using PRib-PP as the substrate at 33 uM by spectrophotometric method.

Activity calls are given as the source filed them. The rule behind the calls is not given here.

The Ki is the equilibrium dissociation constant of an inhibitor or competing ligand from its target. By IC50 is commonly meant the concentration at which inhibition is half-maximal. As a reminder, the CC50 is the concentration that lowers cell viability or growth by half. Low readings indicate greater toxicity to the cells, high ones lower toxicity to the cells.

`O=c1[nH]cnc2c1nc(Br)n2CC(COCCP(=O)(O)O)COCP(=O)(O)O` (stereo not given): the inhibition result with Plasmodium falciparum [1] is “inactive”. Also, in data set [2], the Ki came to 2.5 µM.
As to `Nc1nc2c(ncn2CC(COCCP(=O)(O)O)OCCP(=O)(O)O)c(=O)[nH]1` (stereo not given), in data set [3], affinity was put at a Ki of 0.5 µM.
Same read-out and setting: to `O=c1[nH]cnc2c1ncn2CC(COCP(=O)(O)O)COCP(=O)(O)O` belongs 5 µM.
Regarding `CCOC(=O)[C@H](Cc1ccccc1)NP(=O)(CCOCC(COCP(=O)(N[C@@H](Cc1ccccc1)C(=O)OCC)N[C@@H](Cc1ccccc1)C(=O)OCC)Cn1cnc2c(=O)[nH]c(N)nc21)N[C@@H](Cc1ccccc1)C(=O)OCC` (stereo not given in full), the half-inhibitory concentration (IC50) in the data set on Plasmodium falciparum [4] came out at 5.7 µM; with Plasmodium falciparum [6], 7.4 µM. In addition, the selectivity ratio in data set [5] came out at 37. Further, in data set [7], half-maximal cytotoxicity (CC50 at 96 h) was put at 212 µM.
As for `O=c1[nH]cnc2c1ccn2CC(COCCP(=O)(O)O)COCP(=O)(O)O` (stereo not given), the results for the inhibition constant (Ki) in data set [3] and in data set [2] were 6 µM and 4.6 µM, respectively.
Regarding `O=c1[nH]cnc2c1ncn2CC(COCCP(=O)(O)O)OCCP(=O)(O)O` (stereo not given), the Ki in data set [2] was found to be 0.7 µM. In the data set on Plasmodium falciparum [8], the inhibition result was “inactive”.
In data set [7], `CCOC(=O)[C@H](Cc1ccccc1)NP(=O)(CCOCC(Cn1c(Br)nc2c(=O)[nH]c(N)nc21)OCCP(=O)(N[C@@H](Cc1ccccc1)C(=O)OCC)N[C@@H](Cc1ccccc1)C(=O)OCC)N[C@@H](Cc1ccccc1)C(=O)OCC` (stereo not given in full) came in with a CC50 at 96 h of 188 µM.
With `CCOC(=O)[C@H](Cc1ccccc1)NP(=O)(CCOCC(COCP(=O)(N[C@@H](Cc1ccccc1)C(=O)OCC)N[C@@H](Cc1ccccc1)C(=O)OCC)Cn1c(Br)nc2c(=O)[nH]c(N)nc21)N[C@@H](Cc1ccccc1)C(=O)OCC` (stereo not given in full), the half-inhibitory concentration (IC50) came out at 5.6 µM in the data set with Plasmodium falciparum [4] and 8.3 µM in the data set with Plasmodium falciparum [6]. Moreover, in data set [5], the selectivity ratio was 27. In data set [7], this compound gave a CC50 at 96 h of 151 µM.
The compound `CCOC(=O)[C@H](Cc1ccccc1)NP(=O)(CCOCC(COCP(=O)(N[C@@H](Cc1ccccc1)C(=O)OCC)N[C@@H](Cc1ccccc1)C(=O)OCC)Cn1ccc2c(=O)[nH]cnc21)N[C@@H](Cc1ccccc1)C(=O)OCC` (stereo not given in full) came in with a CC50 at 96 h in data set [7] of 20 µM.
`CCOC(=O)[C@H](Cc1ccccc1)NP(=O)(CCOCC(COCP(=O)(N[C@@H](Cc1ccccc1)C(=O)OCC)N[C@@H](Cc1ccccc1)C(=O)OCC)Cn1c(Br)nc2c(=O)[nH]cnc21)N[C@@H](Cc1ccccc1)C(=O)OCC` (stereo not given in full) yielded a 50% cytotoxic concentration (CC50) at 96 h in data set [7] of 36 µM.
For `Nc1nc2c(ncn2CC(COCCP(=O)(O)O)COCP(=O)(O)O)c(=O)[nH]1` (stereo not given), the values for the Ki in data set [3] and in data set [2] were 0.07 µM and 0.006 µM, respectively.
For `O=c1[nH]cnc2c1ncn2CC(COCCP(=O)(O)O)COCP(=O)(O)O` (stereo not given), in that order: 3 µM and 1.8 µM.
The matching figures for `Nc1nc2c(ccn2CC(COCCP(=O)(O)O)COCP(=O)(O)O)c(=O)[nH]1` (stereo not given): 4 µM and 0.1 µM.
For `Nc1nc2c(nc(Br)n2CC(COCCP(=O)(O)O)COCP(=O)(O)O)c(=O)[nH]1` (stereo not given), in that order: 2 µM and 0.1 µM.
Regarding `CCOC(=O)[C@H](Cc1ccccc1)NP(=O)(CCOCC(Cn1cnc2c(=O)[nH]cnc21)OCCP(=O)(N[C@@H](Cc1ccccc1)C(=O)OCC)N[C@@H](Cc1ccccc1)C(=O)OCC)N[C@@H](Cc1ccccc1)C(=O)OCC` (stereo not given in full), the concentration for half-maximal inhibition (IC50) was 3.6 µM in the data set on Plasmodium falciparum [4] and 1.9 µM in the data set on Plasmodium falciparum [6]. Further, the selectivity ratio in data set [5] was 25.
Turning to `CCOC(=O)[C@H](Cc1ccccc1)NP(=O)(CCOCC(COCP(=O)(N[C@@H](Cc1ccccc1)C(=O)OCC)N[C@@H](Cc1ccccc1)C(=O)OCC)Cn1cnc2c(=O)[nH]cnc21)N[C@@H](Cc1ccccc1)C(=O)OCC` (stereo not given in full), the results for the IC50 in the data set on Plasmodium falciparum [4] and in the data set on Plasmodium falciparum [6] were 1.4 µM and 3.2 µM, respectively. Further, the selectivity ratio in data set [5] was determined as 59. For the same compound, in data set [7], the CC50 at 96 h was 82 µM.
`Nc1nc2c(nc(Br)n2CC(COCCP(=O)(O)O)OCCP(=O)(O)O)c(=O)[nH]1` (stereo not given): the results for the Ki in data set [3] and in data set [2] were 0.9 µM and 0.4 µM, respectively.
Consider `CCOC(=O)[C@H](Cc1ccccc1)NP(=O)(CCOCC(COCP(=O)(N[C@@H](Cc1ccccc1)C(=O)OCC)N[C@@H](Cc1ccccc1)C(=O)OCC)Cn1ccc2c(=O)[nH]c(N)nc21)N[C@@H](Cc1ccccc1)C(=O)OCC` (stereo not given in full), for which the 50% inhibitory concentration (IC50) was found to be 1.8 µM with Plasmodium falciparum [4] and 6.5 µM in the data set on Plasmodium falciparum [6]. In addition, the selectivity ratio in data set [5] is 59. In addition, the CC50 at 96 h in data set [7] turned out to be 106 µM.
